Experimental data reported in ChEMBL document CHEMBL1125206, “Modification of the enkephalin "message" with an artificial polycationic C-terminus” (J Med Chem, 1991).
Starred links: 1 amine or outer side, 2 acyl side, 3 side chain; linkers in the order of their positions; H or OH if unused. Residues, ends and D or L forms follow the SMILES beside them. Ethylenediamine = C(CN[*:2])N[*:1]; GABA = NCCCC(=O)O

Tests used:
[1] = species: Cavia porcellus; test: The compound was tested for inhibition of electrically evoked contractions in guinea pig ileum with bestatin at 10e-6 M conc.; format: functional
Procedure, shortened: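 Guinea pig ileum, electrically stimulated. Compound at 10⁻⁶ M final concentration, scored as inhibition of evoked contractions. Tissues were qualified with a morphine response at 10⁻⁷ M. Values are the average of two or three experiments. Compounds tested as HCl salts.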

[2] = species: Cavia porcellus; test: Inhibition of electrically evoked contractions in guinea pig ileum at 10e-6 M with cocktail comprised of 10 uM thiophan, and 10 mM L-leucylleucine.; format: functional
Procedure, shortened: (§1)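 Isolated guinea pig ileum, electrically stimulated; inhibition of evoked contractions by compound (HCl salt) at 10⁻⁶ M final. Only tissues responding to 10⁻⁷ M morphine reference were used. Values are the average of two or three experiments.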

[3] = target: Mu-type opioid receptor (Cavia porcellus, UniProt P97266); test: The compound was tested for binding activity towards opioid receptor mu in guinea pig brain membranes.; format: cell membranes
Procedure, shortened: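 Competitive radioligand binding used male Hartley guinea pig brain membranes at 25 °C in 100 mM NaCl, with 0.5 nM [³H]naloxone (final) for μ sites. Compounds were tested as HCl salts. Data come from single duplicate experiments or are mean ± SEM of three experiments run in duplicate.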

[4] = species: Cavia porcellus; test: Inhibition of electrically evoked contractions in guinea pig ileum at 10e-6 M conc. with cocktail comprised of 10 uM bestatin, 10 uM captopril, 0.3 uM thiophan, and 10 mM L-leucylleucine.; format: functional; procedure, shortened: as §1
[5] = target: Kappa-type opioid receptor (Cavia porcellus, UniProt P41144); test: The compound was tested for binding activity towards opioid receptor kappa in guinea pig brain membranes.; format: cell membranes
Procedure, shortened: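 Guinea pig brain membranes (male Hartley) in competitive radioligand displacement at 25 °C with 100 mM NaCl. κ sites were labelled with 1 nM (-)-[³H]EKC (final), with 500 nM DADLE and 20 nM sufentanil masking other sites. Compounds were tested as HCl salts. Values are single experiments in duplicate or mean ± SEM of three experiments in duplicate.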

[6] = species: Cavia porcellus; test: The compound was tested for inhibition of electrically evoked contractions in guinea pig ileum with bestatin at 10e-6 M; format: functional; procedure, shortened: as §1

Sequence of Kappa-type opioid receptor (P41144 whole entry): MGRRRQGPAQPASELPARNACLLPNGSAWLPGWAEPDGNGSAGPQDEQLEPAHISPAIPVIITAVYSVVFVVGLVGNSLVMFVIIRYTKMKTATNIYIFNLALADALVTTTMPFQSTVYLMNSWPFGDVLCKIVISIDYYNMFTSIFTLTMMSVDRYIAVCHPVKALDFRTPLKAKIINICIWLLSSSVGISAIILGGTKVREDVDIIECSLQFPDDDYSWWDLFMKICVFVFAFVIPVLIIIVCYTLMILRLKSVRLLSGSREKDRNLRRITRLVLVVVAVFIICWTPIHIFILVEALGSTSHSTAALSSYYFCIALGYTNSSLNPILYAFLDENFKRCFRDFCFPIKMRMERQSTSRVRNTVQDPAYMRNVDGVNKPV
Sequence of Mu-type opioid receptor (P97266 whole entry): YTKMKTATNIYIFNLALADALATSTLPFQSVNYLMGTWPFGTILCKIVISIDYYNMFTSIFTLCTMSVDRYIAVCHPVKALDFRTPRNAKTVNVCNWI

| SMILES | inhibition at 1 µM [1] [%] | Inhibition [2] [%] | Ki [3] [µM] | Inhibition [4] [%] | Ki [5] [µM] | inhibition at 1 µM [6] [%] |
| --- | --- | --- | --- | --- | --- | --- |
| NCCCC(=O)NCCN(CCNC(=O)CCCN)C(=O)CCCN | 0 | 0 |  |  |  |  |
| NCCCC(=O)NCCNC(=O)[C@H](Cc1ccccc1)NC(=O)CNC(=O)CNC(=O)[C@@H](N)Cc1ccc(O)cc1 (H-YGGF-{Ethylenediamine-GABA}) | 29.5 |  | 16.5 | 28.5 | 36.7 |  |
| NCCCC(=O)NCCCN(CCCNC(=O)[C@H](Cc1ccccc1)NC(=O)CNC(=O)CNC(=O)[C@@H](N)Cc1ccc(O)cc1)C(=O)CCCN (HELM PEPTIDE1{Y.G.G.F.[NCCCC(=O)NCCCN(CCCN[*:1])C(=O)CCCN]}$$$$V2.0) |  | 12.5 | 7.3 |  | 5.51 | 13 |
| NCCCC(=O)NCCN(CCN(CCNC(=O)[C@H](Cc1ccccc1)NC(=O)CNC(=O)CNC(=O)[C@@H](N)Cc1ccc(O)cc1)C(=O)CCCN)C(=O)CCCN (HELM PEPTIDE1{Y.G.G.F.[NCCCC(=O)NCCN(CCN(CCN[*:1])C(=O)CCCN)C(=O)CCCN]}$$$$V2.0) |  | 9 | 6.76 |  | 3.73 |  |
| NCCCC(=O)NCCN(CCNC(=O)[C@H](Cc1ccccc1)NC(=O)CNC(=O)CNC(=O)[C@@H](N)Cc1ccc(O)cc1)C(=O)CCCN (HELM PEPTIDE1{Y.G.G.F.[NCCCC(=O)NCCN(CCN[*:1])C(=O)CCCN]}$$$$V2.0) | 13.5 |  | 14.4 | 17.5 | 8.75 |  |
| CC[C@H](C)[C@H](NC(=O)[C@H](CCCNC(=N)N)NC(=O)[C@H](CCCNC(=N)N)NC(=O)[C@H](CC(C)C)NC(=O)[C@H](Cc1ccccc1)NC(=O)CNC(=O)CNC(=O)[C@@H](N)Cc1ccc(O)cc1)C(=O)N[C@@H](CCCNC(=N)N)C(=O)N1CCC[C@H]1C(=O)N[C@@H](CCCCN)C(=O)N[C@@H](CC(C)C)C(=O)N[C@@H](CCCCN)C(=O)O [ANALOG OF DYNORPHIN A] |  |  | 0.05 |  | 0.0036 |  |
